Platelet DG rel – inhibitors of platelet dense granule secretion, primary screen, cell-based, MLPCN, human platelets | human platelet-rich plasma, SFLLRN dense granule ATP release, luminescence | inhibition, %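 (compounds screened at 7.5 µM in platelet-rich plasma)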 | 300,000 tested, 0.22% active;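 active = mean replicate score, as percent of positive control, at or above 50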
SENP7 inh – SENP7 protease inhibitors, primary screen, biochemical, luminescence, uHTS | Sentrin-specific protease 7 (Homo sapiens), Q9BQF6 | recombinant SENP7, Z-RLRGG-aminoluciferin luminescence, 40 min | inhibition, % at 5 µM | 330,000 tested, 1.5% active;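 active = inhibition above about 50% at the single test dose, limit read from the data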;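 note: plate controls were DMSO with enzyme for no effect and no enzyme buffer wells for full effect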
SENP1 FRET inh – human SENP1 catalytic domain inhibitors, primary screen, biochemical, FRET, uHTS. Sentrin-specific protease 1 (Homo sapiens), Q9P0U3. recombinant SENP1 catalytic domain, CyPet-SUMO1-YPet FRET cleavage. inhibition, % at 10 µM. 360,000 tested, 0.21% active;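 active = inhibition at least 30% at 10 µM, raw YFP signal under a set limit, fluorescence ratio 0.5 to 1.5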;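 note: 0% = enzyme with DMSO and 100% = no enzyme wells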
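System: Recombinant human SENP1 catalytic domain, His6-tagged | Incubation: Enzyme reaction for 50 min at room temperature, dark | Medium: Tris pH 8 with BME, BSA, NP40 and catalase | Also added: 25 nM SUMO1 FRET substrate | Compound: 10 µM single point, 0.5% DMSO | Measured by: FRET fluorescence in CFP and YFP emission channels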
SENP8 block-1 – SENP8 protease inhibitors, primary screen, biochemical, luminescence; Sentrin-specific protease 8 (Homo sapiens), Q96LD8; purified SENP8, Z-RLRGG-aminoluciferin cleavage; inhibition, % at 10 µM; 330,000 tested, 1.2% active; AID 2540, 2010; in the data active = inhibition above about 50%
SENP8 block-2 – human SENP8 protease inhibitors, primary screen, biochemical, fluorescence, Nedd8 protein substrate, uHTS; Sentrin-specific protease 8 (Homo sapiens), Q96LD8; recombinant SENP8; inhibition, % at 20 µM; 360,000 tested, 0.64% active; AID 602440, 2012; in the data active = inhibition mostly above about 40%, no sharp cut-off; inactive = mostly below about 27%
SENP6 block – SENP6 protease inhibitors, primary screen, biochemical, luminescence, uHTS. Recombinant SENP6 catalytic domain, aminoluciferin luminescence. Sentrin-specific protease 6 (Homo sapiens), Q9GZR1. inhibition, % at 10 µM. 330,000 tested, 1.8% active;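 active = inhibition above about 50% at the single tested dose, limit read from the data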;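 note: plate controls were DMSO wells with enzyme for no effect and DMSO wells lacking enzyme for full effect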
Target sequence (Q9GZR1 628-1112 limits assumed): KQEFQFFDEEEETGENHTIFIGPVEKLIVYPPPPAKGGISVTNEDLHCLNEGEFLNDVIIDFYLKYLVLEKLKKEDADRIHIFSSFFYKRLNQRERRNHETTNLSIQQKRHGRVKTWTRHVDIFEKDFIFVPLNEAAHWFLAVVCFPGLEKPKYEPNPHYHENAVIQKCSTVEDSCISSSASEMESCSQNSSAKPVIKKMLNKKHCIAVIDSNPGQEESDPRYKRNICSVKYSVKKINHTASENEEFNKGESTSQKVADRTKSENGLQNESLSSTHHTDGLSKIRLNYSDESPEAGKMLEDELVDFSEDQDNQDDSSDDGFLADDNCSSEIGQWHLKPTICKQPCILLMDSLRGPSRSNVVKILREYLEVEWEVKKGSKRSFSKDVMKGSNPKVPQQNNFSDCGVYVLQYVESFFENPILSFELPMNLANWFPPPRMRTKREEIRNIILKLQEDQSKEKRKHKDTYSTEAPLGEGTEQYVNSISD
* hit, by the source's call; . = no result given; ! = not active in a repeat. Sampled rows, rich in hits. Any-hit rate of the full collection: about 2.6%.

SMILES	Platelet DG rel	SENP7 inh	SENP1 FRET inh	SENP8 block-1	SENP8 block-2	SENP6 block
CCCc1cc(C(=O)NC2CCCC2)no1	85*	3	1	-11	7	4
Cc1ccc(C2=NN(C(=O)CCl)C(c3cccs3)C2)o1 (centres undefined)	2	-1	-2	-4	-2	-10
COc1ccc2nc(NC(=O)c3ccc4ncsc4c3)sc2c1	14	-12	-167	-9	-337	-16
O=C(NCC(=O)N1CCCCCCC1)c1ccc(Cl)cc1	.	11	-1	3	5	1
COc1cc(/C=C2/SC(=S)N(Cc3ccccc3)C2=O)cc(Cl)c1O	7	.	84	.	46*	.
CC1CCc2nc(NC(=O)CN3CCN(Cc4ccc5c(c4)OCO5)CC3)sc2C1 (centres undefined)	17	5	1	0	38	-15
O=C(O)c1ccc(N/N=C/C2=Cc3ccccc3OC2)cc1	31	99*	-81	98*	-231	101*
COc1cccc(NC(=O)/C=C/c2ccccc2[N+](=O)[O-])c1	5	94*	1	90*	34	98*
COc1cccc(Nc2ccc(N3CCCCC3)cc2)c1OC	.	-11	90*	3	-35	7
Cc1cc(=O)n2nc(N3CCCC(C(=O)NCc4ccccc4)C3)sc2n1 (centres undefined)	69*	-7	-1	10	7	4
O=C(Nc1cccc2nsnc12)c1cccs1	3	50*!	1	16	-288	58*!
CN(C)c1ccc(/C=C/C=C2/SC(=S)N(c3ccccc3)C2=O)cc1	4	-2	72*	1	11	-11
O=C1CC(c2ccc(O)c(O)c2)Oc2c1ccc(O)c2O (centres undefined)	.	-3	4	22	51*	3
O=C(CN1C(=O)/C(=C/c2ccco2)SC1=S)NC1CCS(=O)(=O)C1 (centres undefined)	1	-2	7	-4	41*	7
C#CCOc1ccc(/C=C2/C(=O)N(c3ccc(S(N)(=O)=O)cc3)N=C2C)cc1OC	.	.	3	.	63*	.
CCOC(=O)c1ccc(N/C=C\C(=O)c2cccc(OC)c2)cc1	15	86*	-134	66*	-259	-5
COCCn1nnnc1C(c1ccc(OC)c(OC)c1)N1CCc2ccccc21 (centres undefined)	-11	8	-3	10	10	3
Cc1ccc(Cl)cc1Nc1nc(-c2sc(NC(=O)c3cccc(Cl)c3)nc2C)cs1	2	-3	.	56*	.	66*
Cc1cccc(N2CCN(Cc3cc(=O)n4ccsc4n3)CC2)c1C	1	3	-7	0	0	17
O=C1C(O)=C(O)C(=O)c2ccccc21	.	55*	4	58*	61*	80*
CCC(C)C(=O)N1c2ccccc2C(=C2SC(C(=O)OC)=C(C(=O)OC)S2)C(=S)C1(C)C (centres undefined)	.	4	4	-5	56*	-12
Cc1ccccc1-n1c(=O)cc(N2CCN(C(=O)c3ccco3)CC2)[nH]c1=O	52*	8	-1	2	3	7
COc1ccccc1NC(=O)NC1(C(=O)N2CCCCCC2)CCCCC1	53*	-5	-3	-9	20	-12
CCOC(=O)C1=CN(Cc2ccco2)S(=O)(=O)NC1c1ccc(Br)cc1F (centres undefined)	.	3	-3	.	8	.
Cc1csc(=NC(=O)c2ccccc2)n1C	2	20	0	-8	-39	28
SMILES	Platelet DG rel	SENP7 inh	SENP1 FRET inh	SENP8 block-1	SENP8 block-2	SENP6 block
Cc1nc2cc(Nc3ccncc3)ccc2s1	56*	-6	-8	-2	-2	-11
O=C(NCC(c1ccco1)N1CCN(c2ccccc2)CC1)C1CCCCC1 (centres undefined)	.	.	1	.	24	.
COc1ccccc1Nc1nnc(C)c(=O)[nH]1	0	2	1	-11	9	-17
O=C(Nc1ccc(N=Nc2ccccc2)cc1)c1ccccc1Cl	-15	2	2	-23	51*	-2
O=[N+]([O-])c1ccc(CCNc2cccc3ccccc23)c([N+](=O)[O-])c1	-9	12	0	36	-25	55*
O=C1C[C@@H]2c3c(cccc3CN1Cc1ccccc1Cl)C[C@@H](O)[C@H]2O	.	.	-3	.	5	.
CC(=O)Nc1ccc(NC(=O)C(C)OC(=O)CCCN=C2NS(=O)(=O)c3ccccc32)cc1 (centres undefined)	-8	-15	-2	-5	2	-6
Cc1cc(SCC(=O)N/N=C/c2ccc(O)c(O)c2O)c(C)cc1Br	-6	3	2	-3	35*	1
CCCCN(C)C(=O)CSc1nc(NCc2ccc(OC)cc2)c2ccccc2n1	5	4	3	-3	17	-11
COc1ccccc1C1N=C(c2ccccc2C)NO1 (centres undefined)	2	78*	2	75*	25	83*
CCNC(=S)N/N=C1\C(=O)c2cccc3cccc1c23	-4	-1	4	-1	44*	-11
Cc1cc(OCc2cc(C(=O)N3CCC(Oc4cccnc4)CC3)no2)cc(C)c1Cl	-16	3	1	2	12	-4
O=C1/C(=C/C=C/c2ccco2)SC(=S)N1c1ccc(O)cc1	8	9	6	4	46*	-53
Cn1c(=O)c(C(=O)Nc2ccccn2)c(O)c2ccccc21	11	75*	0	36	-188	-5
CCOC(=O)c1ccc(OCc2nc(-c3cccs3)no2)cc1	-1	4	1	19	17	35
Cc1ccccc1Nc1nc(-c2sc(NC(=O)c3ccc([N+](=O)[O-])cc3)nc2C)cs1	-2	9	.	1	.	10
Oc1ccccc1/C=N/NC(=S)NC1CC2CC1C1C=CCC21 (centres undefined)	-4	1	-69	17	-72	25
Fc1ccc(NC(=S)Nc2ccccc2Cl)cc1	-3	10	2	-4	-194	8
COCCn1c(/C=C/c2ccccc2)nc2ccccc21	11	65*	-1	37	-480	-7
COc1cc(/C=C2/S/C(=N/S(=O)(=O)Cc3ccccc3)NC2=O)c([N+](=O)[O-])cc1OC	-1	6	11	2	42*	9
Cc1ccc(-c2csc(C(C#N)=C3CCCC3)n2)cc1	-1	5	0	-8	16	5
O=[N+]([O-])c1ccc(CNc2ccc(F)cc2)s1	2	10	0	3	38	11
COc1ccc(NC(=O)c2cccc(OS(=O)(=O)N(C)C)c2)cc1	1	24	2	7	7	17

High-throughput results (PubChem BioAssay)
